Results from ChEMBL document CHEMBL1944580, “Synthesis of novel sulfonamide-1,2,4-triazoles, 1,3,4-thiadiazoles and 1,3,4-oxadiazoles, as potential antibacterial and antifungal agents. Biological evaluation and conformational analysis studies” (2012).
≈ marks a conversion by molar mass, not a printed value.

What was measured:
Aspergillus versicolor [1] = assay: Antifungal activity against Aspergillus versicolor ATCC 11730 treated for 72 hrs followed by sub-cultivated for 5 days by serial dilution method; assay type: functional
Method in brief: (§1)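 MFC obtained after the 72 h, 28 °C malt-broth microdilution (spore inoculum about 1.0 × 10^5 per well, compounds from 1 mg/ml DMSO). 2 µl was serially subcultured into 100 µl broth per well and incubated a further 5 days at 28 °C. MFC is the lowest concentration with no visible growth, taken as 99.5% killing of the original inoculum.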

Staphylococcus aureus [2] = assay: Antibacterial activity against Staphylococcus aureus ATCC 6538 treated for 24 hrs followed by sub-cultivated for 72 hrs by micro dilution method; assay type: functional
Method in brief: (§2)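 2 µl from each well was serially subcultured into 100 µl fresh broth per well and incubated a further 72 h. MBC is the lowest concentration with no visible growth, taken as 99.5% killing of the original inoculum. Streptomycin and ampicillin were the positive controls.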

Trichoderma viride [3] = assay: Antifungal activity against Trichoderma viride IAM 5061 treated for 72 hrs followed by sub-cultivated for 5 days by serial dilution method; assay type: functional; method in brief: as §1
Bacillus cereus [4] = assay: Antibacterial activity against Bacillus cereus clinical isolate treated for 24 hrs followed by sub-cultivated for 72 hrs by micro dilution method; assay type: functional; method in brief: as §2
Escherichia coli [5] = assay: Antibacterial activity against Escherichia coli ATCC 35210 after 24 hrs by micro dilution method; assay type: functional; conditions: ATCC 35210, 24 h
Method in brief: (§3)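 Microdilution MIC in 96-well plates. Bacterial suspensions adjusted in sterile saline to 1.0 × 10^5 CFU/ml, giving 1.0 × 10^4 cfu per well in LB broth. Compounds tested at up to 1 mg/ml. Plates incubated 24 h. MIC taken as the lowest concentration with no visible growth under a binocular microscope. OD at 655 nm was also read against a blank and the positive control. Streptomycin and ampicillin were the positive controls.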

Aspergillus niger [6] = assay: Antifungal activity against Aspergillus niger ATCC 6275 after 72 hrs by serial dilution method; assay type: functional; conditions: ATCC 6275, 72 h
Method in brief: (§4)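 Modified microdilution MIC. Spores were washed from malt agar cultures with sterile 0.85% saline containing 0.1% Tween 80 and adjusted to about 1.0 × 10^5 per 100 µl well in malt broth. Compounds were dissolved in DMSO (1 mg/ml). Plates incubated 72 h at 28 °C. MIC is the lowest concentration with no visible growth under a binocular microscope. Bifonazole and ketoconazole were the references.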

Aspergillus fumigatus [7] = assay: Antifungal activity against Aspergillus fumigatus human isolate treated for 72 hrs followed by sub-cultivated for 5 days by serial dilution method; assay type: functional; method in brief: as §1
Listeria monocytogenes [8] = assay: Antibacterial activity against Listeria monocytogenes NCTC 7973 treated for 24 hrs followed by sub-cultivated for 72 hrs by micro dilution method; assay type: functional; method in brief: as §2
Escherichia coli [9] = assay: Antibacterial activity against Escherichia coli ATCC 35210 treated for 24 hrs followed by sub-cultivated for 72 hrs by micro dilution method; assay type: functional; method in brief: as §2
Listeria monocytogenes [10] = assay: Antibacterial activity against Listeria monocytogenes NCTC 7973 after 24 hrs by micro dilution method; assay type: functional; conditions: NCTC 7973, 24 h; method in brief: as §3
Aspergillus flavus [11] = assay: Antifungal activity against Aspergillus flavus ATCC 9643 after 72 hrs by serial dilution method; assay type: functional; conditions: ATCC 9643, 72 h; method in brief: as §4
Trichoderma viride [12] = assay: Antifungal activity against Trichoderma viride IAM 5061 after 72 hrs by serial dilution method; assay type: functional; conditions: IAM 5061, 72 h; method in brief: as §4
Aspergillus versicolor [13] = assay: Antifungal activity against Aspergillus versicolor ATCC 11730 after 72 hrs by serial dilution method; assay type: functional; conditions: ATCC 11730, 72 h; method in brief: as §4
Micrococcus flavus [14] = assay: Antibacterial activity against Micrococcus flavus ATCC 10240 after 24 hrs by micro dilution method; assay type: functional; conditions: ATCC 10240, 24 h; method in brief: as §3
Bacillus cereus [15] = assay: Antibacterial activity against Bacillus cereus clinical isolate after 24 hrs by micro dilution method; assay type: functional; method in brief: as §3
Penicillium ochrochloron [16] = assay: Antifungal activity against Penicillium ochrochloron ATCC 9112 after 72 hrs by serial dilution method; assay type: functional; conditions: ATCC 9112, 72 h; method in brief: as §4
Aspergillus niger [17] = assay: Antifungal activity against Aspergillus niger ATCC 6275 treated for 72 hrs followed by sub-cultivated for 5 days by serial dilution method; assay type: functional; method in brief: as §1
Talaromyces funiculosus [18] = assay: Antifungal activity against Penicillium funiculosum ATCC 36839 treated for 72 hrs followed by sub-cultivated for 5 days by serial dilution method; assay type: functional; method in brief: as §1
Aspergillus fumigatus [19] = assay: Antifungal activity against Aspergillus fumigatus human isolate after 72 hrs by serial dilution method; assay type: functional; method in brief: as §4
Salmonella typhimurium [20] = assay: Antibacterial activity against Salmonella Typhimurium ATCC 13311 treated for 24 hrs followed by sub-cultivated for 72 hrs by micro dilution method; assay type: functional, Salmonella enterica subsp. enterica serovar Typhimurium; conditions: Salmonella enterica; method in brief: as §2
Penicillium ochrochloron [21] = assay: Antifungal activity against Penicillium ochrochloron ATCC 9112 treated for 72 hrs followed by sub-cultivated for 5 days by serial dilution method; assay type: functional; method in brief: as §1
Fulvia fulva [22] = assay: Antifungal activity against Fulvia fulva treated for 72 hrs followed by sub-cultivated for 5 days by serial dilution method; assay type: functional; method in brief: as §1
Talaromyces funiculosus [23] = assay: Antifungal activity against Penicillium funiculosum ATCC 36839 after 72 hrs by serial dilution method; assay type: functional; conditions: ATCC 36839, 72 h; method in brief: as §4
Fulvia fulva [24] = assay: Antifungal activity against Fulvia fulva after 72 hrs by serial dilution method; assay type: functional; method in brief: as §4
Salmonella typhimurium [25] = assay: Antibacterial activity against Salmonella Typhimurium ATCC 13311 after 24 hrs by micro dilution method; assay type: functional, Salmonella enterica subsp. enterica serovar Typhimurium; conditions: Salmonella enterica, ATCC 13311, 24 h; method in brief: as §3
Pseudomonas aeruginosa [26] = assay: Antibacterial activity against Pseudomonas aeruginosa ATCC 27853 treated for 24 hrs followed by sub-cultivated for 72 hrs by micro dilution method; assay type: functional; method in brief: as §2
Micrococcus flavus [27] = assay: Antibacterial activity against Micrococcus flavus ATCC 10240 treated for 24 hrs followed by sub-cultivated for 72 hrs by micro dilution method; assay type: functional; method in brief: as §2
Enterobacter cloacae [28] = assay: Antibacterial activity against Enterobacter cloacae human isolate after 24 hrs by micro dilution method; assay type: functional; method in brief: as §3
Pseudomonas aeruginosa [29] = assay: Antibacterial activity against Pseudomonas aeruginosa ATCC 27853 after 24 hrs by micro dilution method; assay type: functional; conditions: ATCC 27853, 24 h; method in brief: as §3
Enterobacter cloacae [30] = assay: Antibacterial activity against Enterobacter cloacae human isolate treated for 24 hrs followed by sub-cultivated for 72 hrs by micro dilution method; assay type: functional; method in brief: as §2
Staphylococcus aureus [31] = assay: Antibacterial activity against Staphylococcus aureus ATCC 6538 after 24 hrs by micro dilution method; assay type: functional; conditions: ATCC 6538, 24 h; method in brief: as §3
Aspergillus flavus [32] = assay: Antifungal activity against Aspergillus flavus ATCC 9643 treated for 72 hrs followed by sub-cultivated for 5 days by serial dilution method; assay type: functional; method in brief: as §1

| SMILES | MFC (Aspergillus versicolor [1]) [µM] | MBC (Staphylococcus aureus [2]) [µM] | MFC (Trichoderma viride [3]) [µM] | MBC (Bacillus cereus [4]) [µM] | MIC (Escherichia coli [5]) [µM] | MIC (Aspergillus niger [6]) [µM] | MFC (Aspergillus fumigatus [7]) [µM] | MBC (Listeria monocytogenes [8]) [µM] | MBC (Escherichia coli [9]) [µM] | MIC (Listeria monocytogenes [10]) [µM] | MIC (Aspergillus flavus [11]) [µM] | MIC (Trichoderma viride [12]) [µM] | MIC (Aspergillus versicolor [13]) [µM] | MIC (Micrococcus flavus [14]) [µM] | MIC (Bacillus cereus [15]) [µM] | MIC (Penicillium ochrochloron [16]) [µM] | MFC (Aspergillus niger [17]) [µM] | MFC (Talaromyces funiculosus [18]) [µM] | MIC (Aspergillus fumigatus [19]) [µM] | MBC (Salmonella typhimurium [20]) [µM] | other results |
| --- | --- | --- | --- | --- | --- | --- | --- | --- | --- | --- | --- | --- | --- | --- | --- | --- | --- | --- | --- | --- | --- |
| CCCCNc1nnc(Cc2cc(OC)c(OC)cc2S(=O)(=O)N(C)C)o1 | 750 (≈ 299 µg/mL) | 380 (≈ 151 µg/mL) | 130 (≈ 51.8 µg/mL) | 250 (≈ 99.6 µg/mL) | 630 (≈ 251 µg/mL) | 250 (≈ 99.6 µg/mL) | 250 (≈ 99.6 µg/mL) | 750 (≈ 299 µg/mL) | 630 (≈ 251 µg/mL) | 250 (≈ 99.6 µg/mL) | 250 (≈ 99.6 µg/mL) | 130 (≈ 51.8 µg/mL) | 250 (≈ 99.6 µg/mL) | 250 (≈ 99.6 µg/mL) | 250 (≈ 99.6 µg/mL) | 250 (≈ 99.6 µg/mL) | 750 (≈ 299 µg/mL) | 500 (≈ 199 µg/mL) | 130 (≈ 51.8 µg/mL) | 250 (≈ 99.6 µg/mL) | MFC (Penicillium ochrochloron [21]): 750 µM (≈ 299 µg/mL); MFC (Fulvia fulva [22]): 250 µM (≈ 99.6 µg/mL); MIC (Talaromyces funiculosus [23]): 250 µM (≈ 99.6 µg/mL); MIC (Fulvia fulva [24]): 130 µM (≈ 51.8 µg/mL); MIC (Salmonella typhimurium [25]): 130 µM (≈ 51.8 µg/mL); MBC (Pseudomonas aeruginosa [26]): 250 µM (≈ 99.6 µg/mL); MBC (Micrococcus flavus [27]): 500 µM (≈ 199 µg/mL); MIC (Enterobacter cloacae [28]): 630 µM (≈ 251 µg/mL); MIC (Pseudomonas aeruginosa [29]): 130 µM (≈ 51.8 µg/mL); MBC (Enterobacter cloacae [30]): 750 µM (≈ 299 µg/mL); MIC (Staphylococcus aureus [31]): 250 µM (≈ 99.6 µg/mL); MFC (Aspergillus flavus [32]): 750 µM (≈ 299 µg/mL) |
| COc1cc(Cc2nnc(NC(C)(C)C)o2)c(S(=O)(=O)N(C)C)cc1OC | 380 (≈ 151 µg/mL) | 500 (≈ 199 µg/mL) | 130 (≈ 51.8 µg/mL) | 390 (≈ 155 µg/mL) | 390 (≈ 155 µg/mL) | 250 (≈ 99.6 µg/mL) | 250 (≈ 99.6 µg/mL) | 390 (≈ 155 µg/mL) | 390 (≈ 155 µg/mL) | 250 (≈ 99.6 µg/mL) | 130 (≈ 51.8 µg/mL) | 60 (≈ 23.9 µg/mL) | 130 (≈ 51.8 µg/mL) | 250 (≈ 99.6 µg/mL) | 390 (≈ 155 µg/mL) | 130 (≈ 51.8 µg/mL) | 380 (≈ 151 µg/mL) | 250 (≈ 99.6 µg/mL) | 130 (≈ 51.8 µg/mL) | 250 (≈ 99.6 µg/mL) | MFC (Penicillium ochrochloron [21]): 380 µM (≈ 151 µg/mL); MFC (Fulvia fulva [22]): 250 µM (≈ 99.6 µg/mL); MIC (Talaromyces funiculosus [23]): 130 µM (≈ 51.8 µg/mL); MIC (Fulvia fulva [24]): 250 µM (≈ 99.6 µg/mL); MIC (Salmonella typhimurium [25]): 130 µM (≈ 51.8 µg/mL); MBC (Pseudomonas aeruginosa [26]): 390 µM (≈ 155 µg/mL); MBC (Micrococcus flavus [27]): 500 µM (≈ 199 µg/mL); MIC (Enterobacter cloacae [28]): 630 µM (≈ 251 µg/mL); MIC (Pseudomonas aeruginosa [29]): 390 µM (≈ 155 µg/mL); MBC (Enterobacter cloacae [30]): 630 µM (≈ 251 µg/mL); MIC (Staphylococcus aureus [31]): 250 µM (≈ 99.6 µg/mL); MFC (Aspergillus flavus [32]): 250 µM (≈ 99.6 µg/mL) |
